Source: ChEMBL document CHEMBL4613270, “Structure-Activity Relationship Study Enables the Discovery of a Novel Berberine Analogue as the RXRα Activator to Inhibit Colon Cancer” (J Med Chem, 2020)
Active and inactive are the calls of the source. No cut-off for these calls is given here.

How the values were obtained:
[1] = Toxicity in BALB/c mouse xenografted with human KM12C cells assessed as effect on biochemical parameter by measuring ALP level at 100 mg/kg, ig dosed daily for 15 days by automatic chemistry analyzer based analysis (reference value: 76.53 +/- 4.31 U/L); assay type: organism-based; conditions: in vivo, po, 360 h
[2] = target: T1, Retinoic acid receptor RXR-alpha (Homo sapiens) (UniProt P19793); assay: In-vivo activation of RXRalpha in BALB/c mouse xenografted with human KM12C cells assessed as increase in p21 (WAF1/CIP1) mRNA expression at 100 mg/kg, ig dosed daily for 15 days by real-time PCR analysis; assay type: functional, organism-based
T1 sequence (whole entry): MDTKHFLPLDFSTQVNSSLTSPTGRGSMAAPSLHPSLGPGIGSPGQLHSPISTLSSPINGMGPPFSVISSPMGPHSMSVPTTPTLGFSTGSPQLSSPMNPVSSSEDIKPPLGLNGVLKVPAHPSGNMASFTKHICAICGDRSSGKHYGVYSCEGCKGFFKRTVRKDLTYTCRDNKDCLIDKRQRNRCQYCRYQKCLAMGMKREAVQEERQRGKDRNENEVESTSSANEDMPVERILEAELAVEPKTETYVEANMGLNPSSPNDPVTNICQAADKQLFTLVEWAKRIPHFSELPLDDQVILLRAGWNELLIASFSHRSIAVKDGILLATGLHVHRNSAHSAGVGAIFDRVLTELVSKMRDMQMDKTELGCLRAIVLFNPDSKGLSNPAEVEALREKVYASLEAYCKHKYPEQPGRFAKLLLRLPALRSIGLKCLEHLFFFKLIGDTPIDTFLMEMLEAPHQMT

[3] = Tmax in Sprague-Dawley rat at 100 mg/kg, ig measured after 0.083 to 36 hrs by LC-MS/MS analysis; assay type: ADME, organism-based; conditions: in vivo, po
Summary of the method: (§1)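 SD rats (200 ± 20 g) randomized to three groups; single intragastric dose of 100 mg/kg or vehicle (0.5% CMC-Na). Tail-vein blood (0.5 mL) drawn at 0.083, 0.25, 0.5, 1, 2, 4, 8, 12, 24 and 36 h. Plasma separated by centrifugation at 2000 rpm for 10 min, frozen at -80 °C, then quantified by LC-MS/MS.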

[4] = target: T1, Retinoic acid receptor RXR-alpha (Homo sapiens); assay: In-vivo activation of RXRalpha in BALB/c mouse xenografted with human KM12C cells assessed as reduction in Cdc2 mRNA expression at 100 mg/kg, ig dosed daily for 15 days by real-time PCR analysis; assay type: functional, organism-based
Summary of the method: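 KM12C cells (1×10^6 per mouse in 100 μL HBSS) injected subcutaneously into both flanks of nude mice; after seven days, randomized to three groups, dosed intragastrically once daily for 15 days with vehicle (CMC-Na) or 100 mg/kg compound; mice euthanized and tumors removed for analysis.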

[5] = target: T1, Retinoic acid receptor RXR-alpha (Homo sapiens); assay: Activation of RXRalpha in human SW620 cells assessed as reduction in c-Myc protein expression at 40 to 80 uM incubated for 15 hrs by Western blot analysis; assay type: cell-based; conditions: SW-620
[6] = target: T1, Retinoic acid receptor RXR-alpha (Homo sapiens); assay: Activation of RXRalpha (unknown origin) expressed in human HCT116 cells co-expressing beta-catenin and c-Cbl assessed as induction of beta-caten interaction with c-Cbl at 30 to 60 uM incubated for 15 hrs by mammalian two-hybrid assay; assay type: cell-based; conditions: HCT-116
Summary of the method: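 Mammalian two-hybrid: cells co-transfected by lipofection with pBIND-β-catenin/S33Y plus pACT-RXRα (RXRα–β-catenin) or pACT-c-Cbl (β-catenin–c-Cbl); 20 h after transfection, compound added for 15 h; cells lysed in passive lysis buffer, 4 °C, 1 h; firefly and Renilla luciferase read by dual-luciferase kit.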

[7] = Cmax in Sprague-Dawley rat at 100 mg/kg, ig measured after 0.083 to 36 hrs by LC-MS/MS analysis; assay type: ADME, organism-based; set-up: dose 100 mg/kg, route intragastric; conditions: in vivo, po; summary of the method: as §1
[8] = target: T1, Retinoic acid receptor RXR-alpha (Homo sapiens); assay: Activation of RXRalpha in human SW620 cells assessed as reduction in Cdc2 mRNA expression at 40 to 80 uM incubated for 15 hrs by real-time PCR analysis; assay type: cell-based; conditions: SW-620
[9] = target: T1, Retinoic acid receptor RXR-alpha (Homo sapiens); assay: Activation of RXRalpha in human KM12C cells assessed as reduction in Cdc2 protein expression at 25 to 50 uM incubated for 15 hrs by Western blot analysis; assay type: cell-based
[10] = Half life in Sprague-Dawley rat at 100 mg/kg, ig measured after 0.083 to 36 hrs by LC-MS/MS analysis; assay type: ADME, organism-based; conditions: in vivo, po; summary of the method: as §1
[11] = target: T1, Retinoic acid receptor RXR-alpha (Homo sapiens); assay: Activation of RXRalpha in human SW620 cells assessed as increase in p21 (WAF1/CIP1) protein expression at 40 to 80 uM incubated for 15 hrs by Western blot analysis; assay type: cell-based; conditions: SW-620
[12] = Toxicity in BALB/c mouse xenografted with human KM12C cells assessed as effect on biochemical parameter by measuring AST level at 100 mg/kg, ig dosed daily for 15 days by automatic chemistry analyzer based analysis (reference value: 157.15 +/- 8.41 U/L); assay type: organism-based; conditions: in vivo, po, 360 h
[13] = target: T1, Retinoic acid receptor RXR-alpha (Homo sapiens); assay: Activation of RXRalpha in human SW620 cells assessed as reduction in Cdc2 protein expression at 40 to 80 uM incubated for 15 hrs by Western blot analysis; assay type: cell-based; conditions: SW-620
[14] = target: T1, Retinoic acid receptor RXR-alpha (Homo sapiens); assay: Activation of RXRalpha in human HCT116 cells assessed as increase in p21 (WAF1/CIP1) protein expression at 30 to 60 uM incubated for 15 hrs by Western blot analysis; assay type: cell-based; conditions: HCT-116
KM12C = assay: Inhibition of cell proliferation of human KM12C cells incubated for 15 hrs by MTT assay; assay type: functional, cell-based
Summary of the method: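 Cells plated at 1×10⁴ per well, incubated overnight at 37 °C, then exposed to a concentration series for 15 h. MTT (5 mg/mL stock) added for 4 h at 37 °C. Formazan dissolved in DMSO and absorbance read at 570 nm. IC50 derived from the dose-response curve.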

[15] = target: T1, Retinoic acid receptor RXR-alpha (Homo sapiens); assay: Activation of RXRalpha in human HCT116 cells assessed as inhibition of Wnt/beta-catenin-dependent transcriptional activity at 30 to 60 uM incubated for 15 hrs by TOP/FOP luciferase assay; assay type: cell-based; conditions: HCT-116
Summary of the method: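 TOP/FOP reporter: cells co-transfected by lipofection with pRL-TK plus TOPflash or FOPflash; compound added 20 h after transfection for 15 h; passive lysis at 4 °C, 1 h; firefly and Renilla luciferase measured by dual-luciferase assay.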

[16] = target: T1, Retinoic acid receptor RXR-alpha (Homo sapiens); assay: In-vivo activation of RXRalpha in BALB/c mouse xenografted with human KM12C cells assessed as effect on PCNA protein expression at 100 mg/kg, ig dosed daily for 15 days by immunohistochemistry analysis; assay type: functional, organism-based
[17] = Toxicity in BALB/c mouse xenografted with human KM12C cells assessed as effect on biochemical parameter by measuring creatinine level at 100 mg/kg, ig dosed daily for 15 days by automatic chemistry analyzer based analysis (reference value: 27.02 +/- 1.22 umol/L); assay type: organism-based; conditions: in vivo, po, 360 h
[18] = target: T1, Retinoic acid receptor RXR-alpha (Homo sapiens); assay: Activation of RXRalpha in human KM12C cells assessed as reduction in c-Myc protein expression at 25 to 50 uM incubated for 15 hrs by Western blot analysis; assay type: cell-based

SMILES | Activity [1] [U/L] | Activity [2] | Tmax [3] [h] | Activity [4] | Activity [5] | Activity [6] | Cmax ([7]; Sprague-Dawley, read-out: Cmax) [ng/mL] | Activity [8] | Activity [9] | half-life [10] [h] | Activity [11] | Activity [12] [U/L] | Activity [13] | Activity [14] | IC50 (KM12C) [µM] | Activity [15] | Activity [16] | Activity [17] [µmol/L] | Activity [18] | Cmax [7] [ng/mL]
COc1ccc2c(c1)CC[n+]1cc3c(OC)cccc3cc1-2.[Cl-] | 78.35 | Active | 2 | Active | Active | Active | 486 | Active | Active | 11.6 | Active | 158.36 | Active | Active | 31.1 | Active | Active | 28.95 | Active | –
COc1ccc2cc3[n+](cc2c1OC)CCc1cc2c(cc1-3)OCO2.[Cl-] [BERBERINE CHLORIDE] | 71.28 | Active | 2 | Active | Active | Active | – | Active | Active | 29 | Active | 177.86 | Active | Active | 76.3 | Active | Active | 24.36 | Active | 2.893
